From ChEMBL document CHEMBL1147853, “Synthesis and anti-HIV studies of 2-adamantyl-substituted thiazolidin-4-ones” (Eur J Med Chem, 2007)
pEC50, pIC50, pKi: −log10 of the molar value. Calls of active or inactive are those of the source. The rule behind the calls is not given here.

Columns and labels:
[1] = Selectivity index, ratio of CC50 for CEM cells to EC50 for HIV1 infected CEM cells; type: functional, CCRF-CEM
[2] = system: Human immunodeficiency virus 2; assay: Antiviral activity against HIV2 ROD in CEM cells; type: functional, organism-based; conditions: Human immunodeficiency virus 2, ROD, CCRF-CEM
In short: (§1)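 CEM cells at 4×10^4 cells/mL infected with virus at ~100 CCID50 per mL of cell suspension, then mixed 1:1 with serial dilutions of compound. After four days, giant cell formation was scored microscopically.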

Influenza A virus = assay: Antiviral activity against influenza virus H3N2 in MDCK cells; type: functional, organism-based
[3] = system: Human immunodeficiency virus 1; assay: Antiviral activity against HIV1 3B in CEM cells; type: functional, organism-based; conditions: Human immunodeficiency virus 1, 3B, CCRF-CEM; in short: as §1
[4] = Cytotoxicity against CEM cells; type: cell-based; conditions: human, CEM (CCRF-CEM) cells
In short: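 CEM cells were plated at 300,000–500,000 cells/mL with an equal volume of compound dilutions and incubated 3 days at 37 °C. Cell number was counted with a Coulter counter.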

[5] = biological target: T1, Human immunodeficiency virus type 1 reverse transcriptase (Human immunodeficiency virus 1, UniProt Q72547); assay: Inhibition of HIV1 reverse transcriptase using Poly rA.dT template
In short: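 Recombinant HIV-1(IIIB) RT was assayed in 50 mM Tris-HCl pH 7.8 with 5 mM DTT, 300 mM glutathione, 500 µM EDTA, 150 mM KCl, 5 mM MgCl2, BSA and 0.06% Triton X-100. Template/primer was poly(A).oligo(dT) at 0.1 mM with [3H]dTTP at 0.6 µM. Reactions ran 30 min at 37 °C, followed by TCA precipitation and radioactivity counting.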

[6] = biological target: T1, Human immunodeficiency virus type 1 reverse transcriptase; assay: Inhibition of HIV1 reverse transcriptase using Poly rC.dG template
[7] = system: Human immunodeficiency virus 1; assay: Antiviral activity against HIV1 3B with reverse transcriptase Tyr181His mutation; type: functional, organism-based; conditions: Human immunodeficiency virus 1, 3B
[8] = system: Human immunodeficiency virus 1; assay: Antiviral activity against HIV1 3B with reverse transcriptase Tyr181Cys mutation; type: functional, organism-based; conditions: Human immunodeficiency virus 1, 3B
In short: (§2)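 CEM cells at 4×10^4 cells/mL were infected with HIV-1(III_B) strains carrying NNRTI-type RT mutations, at ~100 CCID₅₀ per mL of cell suspension. Infected cells were mixed 1:1 with serial compound dilutions. Giant cell formation was scored microscopically after four days. EC₅₀ is the concentration inhibiting virus-induced cytopathicity by 50%.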

[9] = system: Human immunodeficiency virus 1; assay: Antiviral activity against HIV1 3B with reverse transcriptase Tyr181Ile mutation; type: functional, organism-based; conditions: Human immunodeficiency virus 1, 3B; in short: as §2
[10] = system: Human immunodeficiency virus 1; assay: Antiviral activity against HIV1 3B with reverse transcriptase Leu100Ile mutation; type: functional, organism-based; conditions: Human immunodeficiency virus 1, 3B; in short: as §2
[11] = system: Human immunodeficiency virus 1; assay: Antiviral activity against HIV1 3B with reverse transcriptase Lys103 Asn mutation; type: functional, organism-based; conditions: Human immunodeficiency virus 1, 3B; in short: as §2

SMILES | Ratio CC50/EC50 [1] | pEC50 [2] | Activity (Influenza A virus) | pEC50 [3] | CC50 [4] [µM] | pIC50 [5] | pIC50 [6] | pEC50 [7] | pEC50 [8] | pKi [6] | pEC50 [9] | pEC50 [10] | pEC50 [11]
O=C1CSC(C23CC4CC(CC(C4)C2)C3)N1CCN1CCOCC1 (stereo unspecified) | <3 | < 4.24 | inactive | < 4.24 | 140 |  |  |  |  |  |  |  | 
Cc1cccnc1N1C(=O)CSC1C12CC3CC(CC(C3)C1)C2 (stereo unspecified) | <2.5 | < 4.92 | inactive | < 4.92 | 29 |  |  |  |  |  |  |  | 
CN(C)CCN1C(=O)CSC1C12CC3CC(CC(C3)C1)C2 (stereo unspecified) | 1.9 | < 4.19 | inactive | 4.19 | 125 | < 3.19 | < 3.19 |  |  |  |  |  | 
Cc1cc(C)nc(N2C(=O)CSC2C)c1 (stereo unspecified) | >450 | < 3.35 |  | < 3.35 | > 450 | < 3.05 | ≤ 3.05 |  |  |  |  |  | 
COc1ccc(N2C(=O)CSC2C23CC4CC(CC(C4)C2)C3)cc1 (stereo unspecified) | <6 | < 4.92 | inactive | < 4.92 | 74 |  |  |  |  |  |  |  | 
O=C1CSC(C23CC4CC(CC(C4)C2)C3)N1c1ccncc1 (stereo unspecified) | <2.5 | < 4.20 | inactive | < 4.20 | 159 |  |  |  |  |  |  |  | 
Cc1ccnc2c1NC(=O)c1cccnc1N2C1CC1 [NEVIRAPINE] |  | < 4.30 |  |  | > 50 |  |  |  |  |  |  |  | 
Cc1ccc(N2C(=O)CSC2C23CC4CC(CC(C4)C2)C3)nc1 (stereo unspecified) | <4.8 | < 4.91 | inactive | < 4.92 | 59 |  |  |  |  |  |  |  | 
CCN(CC)CCN1C(=O)CSC1C12CC3CC(CC(C3)C1)C2 (stereo unspecified) | 7.2 | < 4.23 | inactive | 5.11 | 56 | 3.32 | 3.32 |  |  |  |  |  | 
O=C1CSC(C23CC4CC(CC(C4)C2)C3)N1c1ccc(Cl)cc1 (stereo unspecified) | <=5 | < 4.24 | inactive | < 4.24 | ≥ 287 |  |  |  |  |  |  |  | 
O=C1CSC(C23CC4CC(CC(C4)C2)C3)N1CCN1CCCCC1 (stereo unspecified) | <4 | < 4.96 | inactive | < 4.96 | 44 |  |  |  |  |  |  |  | 
N#Cc1ccc(N2C(=O)CSC2C23CC4CC(CC(C4)C2)C3)cc1 (stereo unspecified) | <=1 | < 3.53 | inactive | < 3.53 | ≥ 295 |  |  |  |  |  |  |  | 
O=C1CSC(C23CC4CC(CC(C4)C2)C3)N1c1cccnc1 (stereo unspecified) | <=3 | < 4.20 | inactive | ≤ 4.49 | 105 | ≤ 3.20 | ≤ 3.20 |  |  |  |  |  | 
Cc1cc(C)nc(N2C(=O)CS[C@H]2C23CC4CC(CC(C4)C2)C3)c1 | 3.8 | < 4.24 | inactive | 4.92 | 44 | < 3.23 | < 3.23 |  |  |  |  |  | 
Cc1ccnc(N2C(=O)CSC2C23CC4CC(CC(C4)C2)C3)c1 (stereo unspecified) | >54 | < 3.52 | inactive | 5.25 | > 304 | 4.06 | 4.40 |  |  |  |  |  | 
Cc1cc(C)nc(N2C(=O)CS[C@@H]2C23CC4CC(CC(C4)C2)C3)c1 | 198 | < 4.92 | inactive | 6.75 | 35 | 4.70 | 4.72 | < 4.92 | 5.09 | 4.92 | < 4.92 | 5.64 | 5.82
O=c1[nH]cnc2c1ncn2[C@H]1CC[C@@H](CO)O1 [DIDANOSINE] | >54 |  |  | 5.34 | > 250 |  |  |  |  |  |  |  | 
O=C1CSC(C23CC4CC(CC(C4)C2)C3)N1c1ccc(F)cc1 (stereo unspecified) | <=1 | < 3.52 | inactive | < 3.52 | ≥ 302 |  |  |  |  |  |  |  | 
O=C1CSC(C23CC4CC(CC(C4)C2)C3)N1c1ccccn1 (stereo unspecified) | <1 | < 3.50 | inactive | < 3.50 | > 318 |  |  |  |  |  |  |  | 
CN(C)CCCN1C(=O)CSC1C12CC3CC(CC(C3)C1)C2 (stereo unspecified) | 4 | < 4.21 | inactive | 4.51 | 122 | < 3.21 | ≤ 3.21 |  |  |  |  |  | 
CCN(CC)CCCN1C(=O)CSC1C12CC3CC(CC(C3)C1)C2 (stereo unspecified) | 3.1 | < 4.24 | inactive | 4.55 | 89 | < 3.24 | < 3.24 |  |  |  |  |  | 
O=C1CSC(C23CC4CC(CC(C4)C2)C3)N1c1ccc(Cl)c(C(F)(F)F)c1 (stereo unspecified) | <1 | < 4.32 | inactive | < 4.32 | > 240 |  |  |  |  |  |  |  | 
O=C1CSC(C23CC4CC(CC(C4)C2)C3)N1c1ccc(I)cc1 (stereo unspecified) | <=1 | < 4.35 | inactive | < 3.64 | ≥ 228 |  |  |  |  |  |  |  | 
Cc1cc(C)nc(N2C(=O)CSC2C23CC4CC(CC(C4)C2)C3)c1 (stereo unspecified) | 120 | < 4.93 |  | 6.46 | 42 | 4.42 | 4.54 |  |  |  |  |  | 
O=C1CSC(C23CC4CC(CC(C4)C2)C3)N1c1ccc(Br)cc1 (stereo unspecified) | <1 | < 3.59 | inactive | < 3.59 | ≥ 255 |  |  |  |  |  |  |  | 
Cc1cccc(N2C(=O)CSC2C23CC4CC(CC(C4)C2)C3)n1 (stereo unspecified) | 14 | < 3.52 | inactive | 4.68 | > 304 | 4.37 | 4.40 |  |  |  |  |  | 
